From ChEMBL document CHEMBL1152488, “Synthesis and evaluation of pyrido[1,2-a]pyrimidines as inhibitors of nitric oxide synthases” (Eur J Med Chem, 2009)
Active and inactive are the calls of the source. No cut-off for these calls is given here.

How the values were obtained:
Nitric oxide synthase 1 = Nitric oxide synthase 1 (Rattus norvegicus, UniProt P29476); test: Inhibition of rat recombinant nNOS expressed in Saccharomyces cerevisiae assessed as conversion of [gamma-14C]L-arginine to [14C]L-citrulline by radioactive assay
How it was run: (§1)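 CaCl2/CaM present for nNOS (S. cerevisiae) and eNOS (E. coli) but omitted for iNOS (E. coli). Citrulline separated by Dowex cation exchange, then scintillation counting.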

Nitric oxide synthase 3 = biological target: T1, Nitric oxide synthase 3 (Bos taurus, UniProt P29473); test: Inhibition of bovine recombinant eNOS expressed in Escherichia coli assessed as conversion of [gamma-14C]L-arginine to [14C]L-citrulline by radioactive assay; how it was run: as §1
T1 sequence (P29473 whole entry): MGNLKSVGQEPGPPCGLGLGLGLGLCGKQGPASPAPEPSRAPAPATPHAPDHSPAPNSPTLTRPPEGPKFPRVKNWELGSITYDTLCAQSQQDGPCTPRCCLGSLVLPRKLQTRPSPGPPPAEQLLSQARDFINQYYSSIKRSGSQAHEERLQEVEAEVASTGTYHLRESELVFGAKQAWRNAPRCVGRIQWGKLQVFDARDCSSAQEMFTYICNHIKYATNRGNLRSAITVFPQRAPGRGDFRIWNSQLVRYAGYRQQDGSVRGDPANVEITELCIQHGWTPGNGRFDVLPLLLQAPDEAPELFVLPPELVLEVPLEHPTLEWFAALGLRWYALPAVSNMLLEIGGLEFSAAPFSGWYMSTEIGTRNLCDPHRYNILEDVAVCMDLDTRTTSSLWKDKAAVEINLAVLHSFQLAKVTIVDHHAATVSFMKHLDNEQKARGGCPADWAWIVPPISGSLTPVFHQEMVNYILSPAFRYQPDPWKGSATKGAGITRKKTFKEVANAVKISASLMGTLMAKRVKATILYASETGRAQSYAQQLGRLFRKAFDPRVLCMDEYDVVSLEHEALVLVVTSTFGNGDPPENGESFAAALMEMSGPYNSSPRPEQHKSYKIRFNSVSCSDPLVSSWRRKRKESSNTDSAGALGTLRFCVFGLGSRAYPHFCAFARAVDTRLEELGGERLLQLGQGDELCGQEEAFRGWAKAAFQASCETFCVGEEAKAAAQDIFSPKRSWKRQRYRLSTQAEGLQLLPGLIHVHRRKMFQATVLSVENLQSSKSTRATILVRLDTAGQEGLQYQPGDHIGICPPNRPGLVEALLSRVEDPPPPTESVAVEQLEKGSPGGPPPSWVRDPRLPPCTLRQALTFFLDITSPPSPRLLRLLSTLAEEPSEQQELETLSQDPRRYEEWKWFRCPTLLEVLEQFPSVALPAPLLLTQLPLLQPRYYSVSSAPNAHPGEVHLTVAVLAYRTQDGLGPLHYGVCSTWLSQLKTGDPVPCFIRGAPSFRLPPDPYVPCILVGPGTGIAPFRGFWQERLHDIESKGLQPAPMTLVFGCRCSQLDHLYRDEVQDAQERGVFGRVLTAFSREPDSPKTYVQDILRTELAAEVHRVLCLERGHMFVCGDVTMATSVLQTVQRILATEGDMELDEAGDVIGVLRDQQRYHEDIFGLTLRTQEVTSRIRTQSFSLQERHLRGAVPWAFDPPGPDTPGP

[1] = biological target: T2, Nitric oxide synthase, inducible (Mus musculus, UniProt P29477); test: Inhibition of mouse recombinant iNOS expressed in Escherichia coli assessed as NADPH consumption after 2 mins by spectrophotometry
T2 sequence (P29477 whole entry): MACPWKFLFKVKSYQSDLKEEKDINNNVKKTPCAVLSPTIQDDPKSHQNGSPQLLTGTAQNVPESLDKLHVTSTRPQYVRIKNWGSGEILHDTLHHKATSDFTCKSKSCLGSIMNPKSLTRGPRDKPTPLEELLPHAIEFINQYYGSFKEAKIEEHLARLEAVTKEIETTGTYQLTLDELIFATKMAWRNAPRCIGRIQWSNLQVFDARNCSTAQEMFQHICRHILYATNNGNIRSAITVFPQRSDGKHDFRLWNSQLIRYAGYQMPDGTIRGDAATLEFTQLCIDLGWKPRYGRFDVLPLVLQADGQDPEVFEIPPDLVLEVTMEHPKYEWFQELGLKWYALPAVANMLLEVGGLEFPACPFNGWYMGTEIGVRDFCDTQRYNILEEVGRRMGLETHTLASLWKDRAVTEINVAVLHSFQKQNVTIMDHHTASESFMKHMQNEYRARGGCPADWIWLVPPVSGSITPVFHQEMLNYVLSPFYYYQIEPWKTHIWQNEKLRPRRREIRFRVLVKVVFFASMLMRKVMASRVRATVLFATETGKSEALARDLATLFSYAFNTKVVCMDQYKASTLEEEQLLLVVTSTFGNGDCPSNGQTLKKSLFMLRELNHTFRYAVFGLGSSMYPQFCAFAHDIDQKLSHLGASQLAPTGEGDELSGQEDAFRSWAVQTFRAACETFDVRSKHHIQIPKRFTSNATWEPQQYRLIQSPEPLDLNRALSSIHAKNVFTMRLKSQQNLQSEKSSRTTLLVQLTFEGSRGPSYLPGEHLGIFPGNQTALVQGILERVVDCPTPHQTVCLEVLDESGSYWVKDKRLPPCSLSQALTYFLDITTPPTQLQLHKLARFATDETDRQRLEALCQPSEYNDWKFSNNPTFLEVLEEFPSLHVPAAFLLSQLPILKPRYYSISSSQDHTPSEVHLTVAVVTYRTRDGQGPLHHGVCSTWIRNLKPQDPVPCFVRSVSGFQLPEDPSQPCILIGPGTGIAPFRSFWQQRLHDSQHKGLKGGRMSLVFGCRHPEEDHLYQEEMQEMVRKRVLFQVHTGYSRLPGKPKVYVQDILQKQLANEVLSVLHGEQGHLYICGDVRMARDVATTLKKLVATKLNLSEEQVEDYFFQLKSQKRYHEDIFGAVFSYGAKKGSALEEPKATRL
How it was run: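 Murine iNOS from E. coli (15–50 nM final) in 50 mM Hepes pH 7.4 with 5 mM DTT, 100 µM CaCl2, 200 µM NADPH, 10 µM H4B, 100 µM L-arginine and 100 µM compound. Cofactors and compound preincubated 2 min at 37 °C, enzyme added, and A340 followed for 3 min (ε 6.2 mM-1 cm-1). Given as % of 1% DMSO control NADPH oxidase rate.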

[2] = Dissociation constant, pKa of the compound; format: physicochemical
How it was run: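 UV spectrophotometric titration. Compound dissolved in 10% aqueous methanol, then mixed 1:1 with NaOH (0.002–6 M) and 1 M HCl to a final 150 µM. Absorbance read at 312 nm across the pH series.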

[3] = biological target: T3, Nitric oxide synthase, inducible (Mus musculus) (UniProt P29477); test: Inhibition of mouse iNOS expressed in insect Sf9 cells at 1 mM preincubated for 15 mins followed by compound dilution
T3 sequence (whole entry): T2 sequence (P29477 whole entry)

[4] = biological target: T2, Nitric oxide synthase, inducible; test: Inhibition of mouse recombinant iNOS expressed in Escherichia coli assessed as conversion of [14C]L-arginine to [14C]L-citrulline by radioactive assay

Chain of Nitric oxide synthase 1 (P29476 whole entry): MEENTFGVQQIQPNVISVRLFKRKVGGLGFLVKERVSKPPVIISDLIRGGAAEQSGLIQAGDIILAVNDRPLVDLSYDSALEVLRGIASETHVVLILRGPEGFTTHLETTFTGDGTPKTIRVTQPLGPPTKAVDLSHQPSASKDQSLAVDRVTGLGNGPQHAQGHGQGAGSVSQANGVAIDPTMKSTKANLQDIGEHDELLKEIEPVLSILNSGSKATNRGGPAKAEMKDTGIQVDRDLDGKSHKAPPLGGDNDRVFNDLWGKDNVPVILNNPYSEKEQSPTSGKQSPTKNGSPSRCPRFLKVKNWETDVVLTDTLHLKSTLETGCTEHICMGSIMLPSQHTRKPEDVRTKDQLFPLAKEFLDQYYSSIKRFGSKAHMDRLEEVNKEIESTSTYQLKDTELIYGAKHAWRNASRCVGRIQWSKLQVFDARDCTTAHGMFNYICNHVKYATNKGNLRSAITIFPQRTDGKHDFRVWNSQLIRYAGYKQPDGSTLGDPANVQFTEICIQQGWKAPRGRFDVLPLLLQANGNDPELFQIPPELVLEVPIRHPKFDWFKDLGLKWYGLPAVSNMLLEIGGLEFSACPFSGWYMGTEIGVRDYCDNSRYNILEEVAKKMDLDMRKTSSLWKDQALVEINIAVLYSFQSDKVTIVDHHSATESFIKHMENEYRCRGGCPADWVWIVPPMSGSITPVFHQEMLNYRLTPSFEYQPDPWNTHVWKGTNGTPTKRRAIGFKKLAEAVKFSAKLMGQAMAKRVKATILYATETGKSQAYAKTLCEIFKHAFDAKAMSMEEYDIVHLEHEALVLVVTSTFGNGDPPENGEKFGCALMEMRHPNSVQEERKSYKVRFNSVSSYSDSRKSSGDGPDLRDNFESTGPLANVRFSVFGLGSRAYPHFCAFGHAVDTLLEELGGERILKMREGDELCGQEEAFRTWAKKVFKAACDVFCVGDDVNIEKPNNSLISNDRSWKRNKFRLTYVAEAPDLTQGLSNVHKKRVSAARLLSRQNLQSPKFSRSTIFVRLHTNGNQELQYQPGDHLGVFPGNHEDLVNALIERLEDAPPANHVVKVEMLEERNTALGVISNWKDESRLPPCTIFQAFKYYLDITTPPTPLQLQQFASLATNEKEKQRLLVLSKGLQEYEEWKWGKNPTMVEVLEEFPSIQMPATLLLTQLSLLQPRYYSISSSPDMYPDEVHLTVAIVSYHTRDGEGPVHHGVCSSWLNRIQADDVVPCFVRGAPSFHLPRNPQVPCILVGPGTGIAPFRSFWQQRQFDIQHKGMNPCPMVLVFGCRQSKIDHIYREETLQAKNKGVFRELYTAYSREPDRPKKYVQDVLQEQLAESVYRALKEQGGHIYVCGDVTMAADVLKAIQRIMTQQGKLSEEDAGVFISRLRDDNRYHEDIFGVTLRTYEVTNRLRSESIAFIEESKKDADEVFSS

Row | Structure (SMILES) | IC50 (Nitric oxide synthase 1) [µM] | IC50 (Nitric oxide synthase 3) [µM] | further results
1 | CC1=CC2=NCC(C(=O)c3ccc(-c4ccc(C#N)cc4)cc3)CN2C=C1.Cl (configuration not stated) | 128 | 12 | IC50 [1]: 11 µM
2 | O=C(c1ccc(Br)cc1)C1CN=C2C=CC=CN2C1 (configuration not stated) |  |  | pKa [2]: 12.4
3 | CC1=CC2=NCC(C(=O)c3ccc(OCc4ccc(Cl)cc4)cc3)CN2C=C1.[O-][Cl+3]([O-])([O-])O (configuration not stated) |  | 12 | 
4 | CC1=CC2=NCC(C(=O)c3ccc(-c4ccc(Br)cc4)cc3)CN2C=C1.[O-][Cl+3]([O-])([O-])O (configuration not stated) |  |  | Activity [3]: inactive; IC50 [4]: 28 µM

Further compounds by falling IC50 (Nitric oxide synthase 3), results first:

Row | IC50 (Nitric oxide synthase 1) [µM] | IC50 (Nitric oxide synthase 3) [µM] | Structure (SMILES) | further results
5 |  | 188 | CC1=CC2=NCC(C(=O)c3ccc(-c4ccc(Br)cc4)cc3)CN2C(C)=C1 (configuration not stated) | 
6 | 87 | 60 | COc1ccc(-c2ccc(C(=O)C3CN=C4C=C(C)C=CN4C3)cc2)cc1.Cl (configuration not stated) | 
7 | 60 | 53 | CC1=CC2=NCC(C(=O)c3ccc4cc(C)ccc4c3)CN2C(C)=C1.[O-][Cl+3]([O-])([O-])O (configuration not stated) | 
